Results taken from publication PMC3770484 (European journal of medicinal chemistry, 2013).

Tests used:
[1] = tested on: tubulin (colchicine site); assay: Inhibition of [3H]colchicine binding to tubulin; conditions: tubulin 1 μM, [3H]colchicine 5 μM, 10 min at 37 °C, ± SD
Outline: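 Tritiated colchicine (5.0 μM) incubated with 1.0 μM tubulin and test compound at 5.0 or 1.0 μM for 10 min at 37 °C. At this point about 40-60% of maximum colchicine binding occurs in controls. Percent inhibition of binding reported. Compounds inhibiting by more than 80% at 5 μM were retested at 1 μM.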

[2] = tested on: human tumor cell line panel (A549, KB, KBvin, and DU145); assay: SRB cytotoxicity, range over the whole HTCL panel; format: cell-based; conditions: read-out: GI50 range over HTCL panel
Outline: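 Sulforhodamine B growth assay on human A-549, KB, DU145 and KBvin lines; KBvin is a vincristine-resistant, P-gp-expressing KB subline. Paclitaxel served as reference.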

Row | SMILES | Inhibition of colchicine binding (%) inhibition ([1]; inhibitor at 1 μM) | Inhibition of colchicine binding (%) inhibition ([1]; inhibitor at 5 μM) | GI50 [2]
1 | COc1ccc(/C=C\c2cc(OC)c(OC)c(OC)c2)cc1O [CA4, combretastatin A-4] | 90 ± 0.2% | 98 ± 0.6% | 
2 | COc1ccc2c(c1)CCCN2c1nc(Cl)nc2ccccc12 [Compound 6d, N-(2′-Chloroquinazol-4′-yl)-6-methoxy-1,2,3,4-tetrahydroquinoline] |  |  | 1.5 to 1.7 nM
